Measured values taken from ChEMBL document CHEMBL1134388, “Nonpeptide cholecystokinin-2 receptor agonists” (J Med Chem, 2001).
Active and inactive are the calls of the source. The rule behind the calls is not given here.

Key:
[1] = molecular target: T1, Gastrin/cholecystokinin type B receptor (Mus musculus) (UniProt P56481); experiment: Antagonistic activity against CCK2 receptor in mouse cortex assay using [125 I]-BH-CCK-8S; format: functional, tissue-based
T1 sequence (whole entry): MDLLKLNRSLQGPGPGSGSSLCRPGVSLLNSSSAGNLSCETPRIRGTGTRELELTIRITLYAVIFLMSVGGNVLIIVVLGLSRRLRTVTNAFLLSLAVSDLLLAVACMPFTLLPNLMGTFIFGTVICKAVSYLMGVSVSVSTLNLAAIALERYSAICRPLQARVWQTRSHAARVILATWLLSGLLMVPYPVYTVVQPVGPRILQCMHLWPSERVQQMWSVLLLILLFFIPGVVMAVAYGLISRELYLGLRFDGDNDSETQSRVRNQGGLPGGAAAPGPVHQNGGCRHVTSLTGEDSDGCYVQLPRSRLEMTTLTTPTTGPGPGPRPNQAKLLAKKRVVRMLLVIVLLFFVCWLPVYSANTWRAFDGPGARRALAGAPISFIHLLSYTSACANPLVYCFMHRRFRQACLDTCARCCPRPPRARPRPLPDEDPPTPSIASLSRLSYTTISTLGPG
Outline: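 Radioligand competition binding to CCK2 sites in mouse cerebral cortex homogenates against 20 pM [125I]BH-CCK-8S; pKB reported as mean ± SEM from at least three separate experiments.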

[2] = molecular target: T2, Gastrin/cholecystokinin type B receptor (Rattus norvegicus) (UniProt P30553); experiment: Antagonistic activity against CCK2 receptor in rat stomach; format: functional, tissue-based
T2 sequence (whole entry): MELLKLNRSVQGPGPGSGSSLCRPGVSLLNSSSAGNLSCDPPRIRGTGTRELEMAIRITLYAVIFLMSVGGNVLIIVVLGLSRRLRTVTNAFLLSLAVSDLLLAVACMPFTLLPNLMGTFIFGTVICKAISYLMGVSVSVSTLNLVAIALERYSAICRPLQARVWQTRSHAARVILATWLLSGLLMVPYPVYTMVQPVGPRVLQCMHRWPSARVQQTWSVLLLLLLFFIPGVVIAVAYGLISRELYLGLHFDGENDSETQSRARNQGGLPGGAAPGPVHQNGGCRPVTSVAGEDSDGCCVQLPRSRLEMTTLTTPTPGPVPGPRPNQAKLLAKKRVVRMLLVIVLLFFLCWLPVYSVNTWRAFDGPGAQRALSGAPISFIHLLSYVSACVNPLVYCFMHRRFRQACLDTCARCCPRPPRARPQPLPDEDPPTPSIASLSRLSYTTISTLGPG

[3] = organism: Mus musculus; experiment: Effect on acid secretion was determined in isolated,lumen-perfused immature mouse stomach; No acid secretion; format: functional
Outline: (§1)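 Isolated, lumen-perfused mouse stomach; compound applied alone and acid secretion observed, scored as present or absent. Tested as bis(N-methyl-D-glucamine) salts.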

[4] = organism: Mus musculus; experiment: Effect on acid secretion was determined in isolated,lumen-perfused immature mouse stomach; Acid secretion; format: functional; outline: as §1
[5] = organism: Mus musculus; experiment: Charecterization of agonist response of ligand in mouse stomach bioassay; format: functional
[6] = organism: Mus musculus; experiment: Charecterization of agonist response of ligand in mouse stomach bioassay measured as affinity of L-365260; format: functional

| Compound | pKB [1] | pKB [2] | Acid secretion [3] | Acid secretion [4] | pA50 [5] | Kb ([6]; read-out: pA2 (converted)) [nM] | pKB [6] |
| --- | --- | --- | --- | --- | --- | --- | --- |
| O=C(O)c1cc(NC(=O)[C@H](Cc2ccccc2)NC(=O)c2cc3[nH]ccc3cc2C(=O)NCC23CC4CC(CC(C4)C2)C3)cc(C(=O)O)c1 | 7.87 | 9.26 | inactive |  |  |  |  |
| Cn1ccc2cc(C(=O)NCC34CC5CC(CC(C5)C3)C4)c(C(=O)N[C@@H](Cc3ccccc3)C(=O)Nc3cc(C(=O)O)cc(C(=O)O)c3)cc21 | 8.36 | 8.57 |  | Active | 7.94 |  |  |
| CCCCn1ccc2cc(C(=O)N[C@@H](Cc3ccccc3)C(=O)Nc3cc(C(=O)O)cc(C(=O)O)c3)c(C(=O)NCC34CC5CC(CC(C5)C3)C4)cc21 | 8.44 | 7.35 |  | Active |  |  |  |
| Cn1ccc2cc(C(=O)N[C@@H](Cc3ccccc3)C(=O)Nc3cc(C(=O)O)cc(C(=O)O)c3)c(C(=O)NCC34CC5CC(CC(C5)C3)C4)cc21 (stereo in doubt; 4) [listing 1 of 2 here] | 9.43 | 8.99 |  | Active |  |  |  |
| CSCC[C@H](NC(=O)[C@H](Cc1c[nH]c2ccccc12)NC(=O)CCNC(=O)OC(C)(C)C)C(=O)N[C@@H](CC(=O)O)C(=O)N[C@@H](Cc1ccccc1)C(N)=O [PENTAGASTRIN] |  |  |  |  | 7.73 | 9.77 |  |
| Cn1cnc2cc(C(=O)N[C@@H](Cc3ccccc3)C(=O)Nc3cc(C(=O)O)cc(C(=O)O)c3)c(C(=O)NCC34CC5CC(CC(C5)C3)C4)cc21 | 7.6 | 8.95 |  | Active |  |  |  |
| CCCCn1ccc2cc(C(=O)NCC34CC5CC(CC(C5)C3)C4)c(C(=O)N[C@@H](Cc3ccccc3)C(=O)Nc3cc(C(=O)O)cc(C(=O)O)c3)cc21 | 7.52 | 6.86 |  | Active |  |  |  |
| Cn1ccc2cc(C(=O)N[C@@H](Cc3ccccc3)C(=O)Nc3cc(C(=O)O)cc(C(=O)O)c3)c(C(=O)NCC34CC5CC(CC(C5)C3)C4)cc21 (stereo in doubt; 3) [listing 1 of 2 here] | 8.42 | 9.8 |  | Active |  |  |  |
| Cn1ccc2cc(C(=O)N[C@@H](Cc3ccccc3)C(=O)Nc3cc(C(=O)O)cc(C(=O)O)c3)c(C(=O)NCC34CC5CC(CC(C5)C3)C4)cc21 (stereo in doubt; 3) [listing 2 of 2 here] |  |  |  |  | 8.4 |  | 7.04 |
| O=C(O)c1cc(NC(=O)[C@H](Cc2ccccc2)NC(=O)c2cc3cc[nH]c3cc2C(=O)NCC23CC4CC(CC(C4)C2)C3)cc(C(=O)O)c1 | 8.96 | 9.9 |  |  |  |  |  |
| Cn1ccc2cc(C(=O)N[C@@H](Cc3ccccc3)C(=O)Nc3cc(C(=O)O)cc(C(=O)O)c3)c(C(=O)NCC34CC5CC(CC(C5)C3)C4)cc21 (stereo in doubt; 4) [listing 2 of 2 here] |  |  |  |  | 8.69 |  | 7.02 |
| CC(=O)n1ccc2cc(C(=O)N[C@@H](Cc3ccccc3)C(=O)Nc3cc(C(=O)O)cc(C(=O)O)c3)c(C(=O)NCC34CC5CC(CC(C5)C3)C4)cc21 | 8.74 | 8.72 |  |  |  |  |  |
